Experimental data published in ChEMBL document CHEMBL2069295, “Discovery of 6-substituted 4-anilinoquinazolines with dioxygenated rings as novel EGFR tyrosine kinase inhibitors” (Bioorg Med Chem Lett, 2012).
Converted amounts (≈) assume the structure as drawn. The source made the active and inactive calls. The rule behind the calls is not given here.

Assays:
[1] = system: A-431; assay: Antiproliferative activity against human A431 cells after 24 to 48 hrs by WST1 assay; assay type: functional, cell-based
[2] = target: Vascular endothelial growth factor receptor 2 (Homo sapiens, UniProt P35968); assay: Inhibition of VEGFR2 using ATP incubated for 30 mins prior to ATP addition measured after 60 mins by fluorimetry
Sequence of Vascular endothelial growth factor receptor 2 (P35968 whole entry): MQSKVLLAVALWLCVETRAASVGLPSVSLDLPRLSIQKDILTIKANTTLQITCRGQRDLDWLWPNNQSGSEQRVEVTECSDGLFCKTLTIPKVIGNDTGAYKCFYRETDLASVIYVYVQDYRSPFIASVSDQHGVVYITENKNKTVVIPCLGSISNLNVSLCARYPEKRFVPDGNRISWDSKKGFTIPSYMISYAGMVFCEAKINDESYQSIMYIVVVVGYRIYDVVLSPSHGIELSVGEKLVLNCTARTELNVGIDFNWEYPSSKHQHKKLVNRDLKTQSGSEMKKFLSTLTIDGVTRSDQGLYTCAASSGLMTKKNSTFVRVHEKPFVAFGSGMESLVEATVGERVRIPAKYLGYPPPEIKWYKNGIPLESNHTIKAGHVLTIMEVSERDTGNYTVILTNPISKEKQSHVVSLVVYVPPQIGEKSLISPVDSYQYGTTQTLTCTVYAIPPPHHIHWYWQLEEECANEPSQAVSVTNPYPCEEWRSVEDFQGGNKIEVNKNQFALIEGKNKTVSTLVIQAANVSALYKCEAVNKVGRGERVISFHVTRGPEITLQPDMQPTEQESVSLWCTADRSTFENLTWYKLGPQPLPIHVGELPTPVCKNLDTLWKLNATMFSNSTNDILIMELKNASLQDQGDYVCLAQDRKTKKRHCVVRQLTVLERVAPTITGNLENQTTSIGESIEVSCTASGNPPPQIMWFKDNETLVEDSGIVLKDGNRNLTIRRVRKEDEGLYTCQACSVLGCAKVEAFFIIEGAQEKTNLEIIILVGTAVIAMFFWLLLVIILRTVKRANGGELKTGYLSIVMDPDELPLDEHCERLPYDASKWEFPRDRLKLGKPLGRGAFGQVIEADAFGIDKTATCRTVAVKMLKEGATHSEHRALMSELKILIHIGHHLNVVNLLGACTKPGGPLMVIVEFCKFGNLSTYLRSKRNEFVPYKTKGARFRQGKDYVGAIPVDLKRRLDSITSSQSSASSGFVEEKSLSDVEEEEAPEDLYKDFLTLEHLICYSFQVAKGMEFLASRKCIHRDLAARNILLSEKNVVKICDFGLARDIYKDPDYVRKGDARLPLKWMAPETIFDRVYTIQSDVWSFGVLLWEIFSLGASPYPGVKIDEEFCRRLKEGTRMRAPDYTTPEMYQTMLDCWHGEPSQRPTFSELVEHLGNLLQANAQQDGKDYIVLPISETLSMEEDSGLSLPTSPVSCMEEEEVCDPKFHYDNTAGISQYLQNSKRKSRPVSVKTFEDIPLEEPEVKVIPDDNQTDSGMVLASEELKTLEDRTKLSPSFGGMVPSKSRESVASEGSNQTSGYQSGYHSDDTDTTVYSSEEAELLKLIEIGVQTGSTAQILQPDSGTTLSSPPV

[3] = system: MCF7; assay: cells; settings: Homo sapiens
[4] = target: T1, Epidermal growth factor receptor (Homo sapiens, UniProt P00533); assay: Inhibition of EGFR in human A431 cell lysate using tyrosine/glutamic acid polymer as substrate by ELISA; set-up: species or system A-431
T1 sequence (P00533 whole entry): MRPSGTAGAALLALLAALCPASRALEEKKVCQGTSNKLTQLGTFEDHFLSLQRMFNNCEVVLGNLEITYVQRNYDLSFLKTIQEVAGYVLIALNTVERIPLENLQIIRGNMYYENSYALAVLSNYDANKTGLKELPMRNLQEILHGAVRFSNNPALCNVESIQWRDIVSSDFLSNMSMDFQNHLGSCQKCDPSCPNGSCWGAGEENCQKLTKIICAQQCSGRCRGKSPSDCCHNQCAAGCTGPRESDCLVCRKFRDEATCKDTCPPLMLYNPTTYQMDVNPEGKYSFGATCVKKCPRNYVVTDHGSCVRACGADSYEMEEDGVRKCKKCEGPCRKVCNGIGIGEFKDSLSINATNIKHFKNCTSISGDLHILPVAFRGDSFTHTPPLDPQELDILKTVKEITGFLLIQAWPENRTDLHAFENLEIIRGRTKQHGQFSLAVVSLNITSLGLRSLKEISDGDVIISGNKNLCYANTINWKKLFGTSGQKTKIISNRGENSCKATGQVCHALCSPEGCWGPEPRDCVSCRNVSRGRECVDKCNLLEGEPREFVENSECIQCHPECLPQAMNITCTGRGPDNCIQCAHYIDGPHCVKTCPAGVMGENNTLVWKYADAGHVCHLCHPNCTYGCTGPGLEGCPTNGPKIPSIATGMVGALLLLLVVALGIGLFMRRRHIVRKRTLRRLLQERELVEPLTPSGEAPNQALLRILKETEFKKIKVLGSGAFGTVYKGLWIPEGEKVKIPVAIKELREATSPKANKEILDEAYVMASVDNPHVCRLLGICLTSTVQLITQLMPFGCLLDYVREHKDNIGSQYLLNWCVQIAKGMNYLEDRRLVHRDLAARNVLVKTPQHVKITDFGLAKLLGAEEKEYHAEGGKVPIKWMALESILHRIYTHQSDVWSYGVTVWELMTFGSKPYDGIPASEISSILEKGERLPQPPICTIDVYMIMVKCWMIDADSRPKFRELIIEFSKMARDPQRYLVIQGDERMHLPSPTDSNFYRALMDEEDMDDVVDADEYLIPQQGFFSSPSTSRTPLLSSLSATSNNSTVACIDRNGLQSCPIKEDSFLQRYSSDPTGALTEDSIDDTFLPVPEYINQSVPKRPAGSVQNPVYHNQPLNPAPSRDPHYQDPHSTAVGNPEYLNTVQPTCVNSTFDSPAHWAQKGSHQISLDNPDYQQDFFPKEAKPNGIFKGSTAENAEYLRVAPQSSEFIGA

[5] = target: Receptor tyrosine-protein kinase erbB-2 (Homo sapiens, UniProt P04626); assay: Inhibition of recombinant HER2 expressed in baculovirus infected Sf9 cells using [32P]ATP incubated for 30 mins prior to ATP addition measured after 20 mins by liquid scintillation counting
Sequence of Receptor tyrosine-protein kinase erbB-2 (P04626 whole entry): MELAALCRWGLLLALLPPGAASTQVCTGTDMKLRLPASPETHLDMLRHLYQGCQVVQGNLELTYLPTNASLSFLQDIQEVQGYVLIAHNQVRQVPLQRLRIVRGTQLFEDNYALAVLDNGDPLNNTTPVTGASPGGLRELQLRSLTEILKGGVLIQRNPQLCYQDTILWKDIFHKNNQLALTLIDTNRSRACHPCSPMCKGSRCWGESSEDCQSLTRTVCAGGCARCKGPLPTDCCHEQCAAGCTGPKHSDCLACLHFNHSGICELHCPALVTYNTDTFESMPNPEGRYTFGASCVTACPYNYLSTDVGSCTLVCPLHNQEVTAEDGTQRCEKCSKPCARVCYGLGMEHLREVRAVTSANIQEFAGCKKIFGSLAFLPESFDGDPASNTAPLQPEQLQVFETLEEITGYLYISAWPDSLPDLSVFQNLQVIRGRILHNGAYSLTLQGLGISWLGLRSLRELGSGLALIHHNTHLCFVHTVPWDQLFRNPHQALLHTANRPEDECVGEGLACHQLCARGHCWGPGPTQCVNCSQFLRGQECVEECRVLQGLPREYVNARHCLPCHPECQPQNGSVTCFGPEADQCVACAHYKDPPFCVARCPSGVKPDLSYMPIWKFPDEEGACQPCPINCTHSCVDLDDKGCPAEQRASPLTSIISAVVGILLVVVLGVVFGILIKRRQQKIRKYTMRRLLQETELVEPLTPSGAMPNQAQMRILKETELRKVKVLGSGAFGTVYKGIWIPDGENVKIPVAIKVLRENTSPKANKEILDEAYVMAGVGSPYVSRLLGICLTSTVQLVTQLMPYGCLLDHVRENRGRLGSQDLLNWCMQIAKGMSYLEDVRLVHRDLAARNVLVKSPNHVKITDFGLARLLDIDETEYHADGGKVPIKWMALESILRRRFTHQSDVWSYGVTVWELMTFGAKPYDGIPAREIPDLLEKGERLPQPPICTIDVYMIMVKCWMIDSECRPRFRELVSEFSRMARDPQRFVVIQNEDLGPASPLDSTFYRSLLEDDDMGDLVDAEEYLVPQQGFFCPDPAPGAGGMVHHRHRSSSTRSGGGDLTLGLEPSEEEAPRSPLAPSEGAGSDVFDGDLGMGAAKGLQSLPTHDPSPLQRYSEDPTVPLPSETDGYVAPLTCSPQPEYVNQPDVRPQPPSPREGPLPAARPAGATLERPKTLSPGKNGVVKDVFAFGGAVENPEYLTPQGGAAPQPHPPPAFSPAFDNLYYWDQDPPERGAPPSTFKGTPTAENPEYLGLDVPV

[6] = system: A549; assay: Antiproliferative activity against human A549 cells after 24 to 48 hrs by WST1 assay; assay type: functional, cell-based
[7] = system: B16-F10; assay: cells; settings: Mus musculus
[8] = system: A549; assay: Growth inhibition of human A549 cells at 10 ug/mL after 24 to 48 hrs by WST1 assay; assay type: functional; settings: read-out: GI
Method in brief: (§1)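 Single-concentration growth inhibition at 10 µg/mL, the top concentration used because higher levels precipitated in culture medium. Three separate experiments, each in triplicate.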

[9] = system: MCF7; assay: Growth inhibition of human MCF7 cells at 10 ug/mL after 24 to 48 hrs by WST1 assay; assay type: functional; settings: read-out: GI; method in brief: as §1
[10] = target: T1, Epidermal growth factor receptor; assay: Inhibition of EGFR in human A431 cells assessed as inhibition of EGF-stimulated autophosphorylation at 100 nM incubated for 1 hr prior to EGF-induction measured after 15 mins by Western blot analysis; assay type: cell-based; settings: A-431
Method in brief: (§2)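 A431 cells were incubated […] with compound at 10 or 100 nM, then stimulated with EGF. Whole-cell lysates were Western blotted with an anti-phosphotyrosine antibody to detect EGFR autophosphorylation.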

[11] = target: T1, Epidermal growth factor receptor; assay: Inhibition of EGFR in human A431 cells assessed as inhibition of EGF-stimulated autophosphorylation at 10 nM incubated for 1 hr prior to EGF-induction measured after 15 mins by Western blot analysis; assay type: cell-based; settings: A-431; method in brief: as §2
[12] = system: B16-F10; assay: Growth inhibition of mouse B16F10 cells at 10 ug/mL after 24 to 48 hrs by WST1 assay; assay type: functional; settings: read-out: GI; method in brief: as §1

Row | IC50 [1] | IC50 [2] | IC50 [3] | IC50 [4] | IC50 [5] | IC50 [6] | IC50 [7] | inhibition [10] | inhibition [11] | SMILES | inhibition of growth at 10 µg/mL [8] | inhibition of growth at 10 µg/mL [9] | inhibition of growth at 10 µg/mL [12]
1 | 13.3 µg/mL (≈ 29.8 µM) | > 10 µM | 21.3 µg/mL (≈ 47.7 µM) | 0.92 µM | > 10 µM | 44.8 µg/mL (≈ 100 µM) | 17.5 µg/mL (≈ 39.1 µM) | – | – | Clc1cccc(Nc2ncnc3ccc(NCc4ccc5c(c4)OCCCCO5)cc23)c1 | – | – | –
2 | 2.26 µg/mL (≈ 6.27 µM) | – | 3.21 µg/mL (≈ 8.91 µM) | – | – | 8.13 µg/mL (≈ 22.6 µM) | – | – | – | COc1cc2ncnc(Nc3cccc(Br)c3)c2cc1OC | – | – | –
3 | 15 µg/mL (≈ 30.6 µM) | – | 32.1 µg/mL (≈ 65.2 µM) | 1.14 µM | – | > 100 µg/mL | 20.6 µg/mL (≈ 42 µM) | – | – | Brc1cccc(Nc2ncnc3ccc(NCc4ccc5c(c4)OCCCCO5)cc23)c1 | – | – | –
4 | 6.82 µg/mL (≈ 15.2 µM) | – | 14.5 µg/mL (≈ 32.2 µM) | 0.63 µM | – | 68.7 µg/mL (≈ 153 µM) | 3.62 µg/mL (≈ 8.06 µM) | – | – | Brc1cccc(Nc2ncnc3ccc(NCc4ccc5c(c4)OCO5)cc23)c1 | – | – | –
5 | 46.6 µg/mL (≈ 108 µM) | – | > 100 µg/mL | 1.29 µM | – | > 100 µg/mL | 9.86 µg/mL (≈ 22.8 µM) | – | – | O=C(Nc1ccc2ncnc(Nc3cccc(Cl)c3)c2c1)c1cccc2c1OCCO2 | < 50% | < 50% | –
6 | – | – | 23.1 µg/mL (≈ 55.3 µM) | – | – | – | 16.3 µg/mL (≈ 39 µM) | – | – | Clc1cccc(Nc2ncnc3ccc(NCc4ccc5c(c4)OCCO5)cc23)c1 | – | – | –
7 | 2.77 µg/mL (≈ 5.8 µM) | > 10 µM | 5.02 µg/mL (≈ 10.5 µM) | 0.098 µM | 4.8 µM | 15.5 µg/mL (≈ 32.5 µM) | 1.99 µg/mL (≈ 4.17 µM) | Active | Active | Brc1cccc(Nc2ncnc3ccc(NCc4ccc5c(c4)OCCCO5)cc23)c1 | – | – | –
8 | 19.9 µg/mL (≈ 45.9 µM) | – | 52.2 µg/mL (≈ 121 µM) | 2.75 µM | – | 61.2 µg/mL (≈ 141 µM) | > 100 µg/mL | – | – | O=C(Nc1ccc2ncnc(Nc3cccc(Cl)c3)c2c1)C1COc2ccccc2O1 (stereo unspecified) | – | – | < 50%
9 | – | > 10 µM | 7.36 µg/mL (≈ 18.2 µM) | – | 6.5 µM | – | – | – | – | Clc1cccc(Nc2ncnc3ccc(NCc4ccc5c(c4)OCO5)cc23)c1 | – | – | –
10 | 12.5 µg/mL (≈ 27.1 µM) | – | 10.7 µg/mL (≈ 23.1 µM) | 1.02 µM | – | 58.3 µg/mL (≈ 126 µM) | 12 µg/mL (≈ 25.9 µM) | – | – | Brc1cccc(Nc2ncnc3ccc(NCc4ccc5c(c4)OCCO5)cc23)c1 | – | – | –
11 | 2.59 µg/mL (≈ 5.98 µM) | – | 4.28 µg/mL (≈ 9.89 µM) | 0.216 µM | – | 31 µg/mL (≈ 71.7 µM) | 2.14 µg/mL (≈ 4.94 µM) | Active | – | Clc1cccc(Nc2ncnc3ccc(NCc4ccc5c(c4)OCCCO5)cc23)c1 | – | – | –
12 | 42.9 µg/mL (≈ 89.9 µM) | – | > 100 µg/mL | 3.68 µM | – | 73.8 µg/mL (≈ 155 µM) | 50.1 µg/mL (≈ 105 µM) | Active | – | O=C(Nc1ccc2ncnc(Nc3cccc(Br)c3)c2c1)C1COc2ccccc2O1 (stereo unspecified) | – | < 50% | –
13 | 20.3 µg/mL (≈ 42.6 µM) | – | 59.5 µg/mL (≈ 125 µM) | 1.63 µM | – | 84 µg/mL (≈ 176 µM) | > 100 µg/mL | – | – | O=C(Nc1ccc2ncnc(Nc3cccc(Br)c3)c2c1)c1cccc2c1OCCO2 | – | – | < 50%
